Values joined by “and” are separate entries in the source; they are usually repeats but may differ in a detail not shown here. Equal values may be shown once.
Assays:
Type in all cases: toxicity, cell-based
[1] = tested on: HEK-293T; test: Multiplex assay against HEK293T; settings: human, number of replicates 2
Summary of the method: (§1)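 On a CQ1 microscope at 37°C and 5% CO2, live cells were imaged after compound addition. They had been stained at seeding with Hoechst33342, BioTracker Green Microtubule Cytoskeleton Dye, MitoTracker Red and Annexin V Alexa Fluor 680. CellPathfinder machine-learning gating assigned cells to Hoechst high-intensity objects or normal cells, normal cells to healthy, pyknosed or fragmented nuclei, and pyknosed cells to mitotic or apoptotic. Tubulin, mitochondrial-mass and membrane-permeability phenotypes are per cents of healthy-nucleus cells.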

[2] = tested on: U2OS; test: Multiplex assay against U2OS; settings: human, number of replicates 2; summary of the method: as §1
[3] = tested on: Fibroblast; test: Multiplex assay against human fibroblast; settings: number of replicates 2; summary of the method: as §1
[4] = 12 h, 1 µM, compound concentration 1 uM
[5] = 12 h, 10 µM, compound concentration 10 uM
[6] = 24 h, 1 µM, compound concentration 1 uM
[7] = 24 h, 10 µM, compound concentration 10 uM
[8] = 48 h, 1 µM, compound concentration 1 uM
[9] = 48 h, 10 µM, compound concentration 10 uM

CN(C)C/C=C/C(=O)Nc1ccc(C(=O)N2CCCC(Nc3ncc(Cl)c(-c4c[nH]c5ccccc45)n3)C2)cc1 (centres undefined)
Population Apoptotic (%) [1, 4]: 55% and 71% | Population Fragmented Nuclei (%) [1, 4]: 6% and 2% | Population Healthy Nuclei (%) [1, 4]: 72% and 69% | Population Hoechst High Intensity Objects (%) [1, 4]: 14% and 16% | Population Membrane Permeable-Phenotype (%) [1, 4]: 3% and 1% | Population Mitochondria Different-Phenotype (%) [1, 4]: 63% and 58% | Population Mitotic Cells (%) [1, 4]: 44% and 28% | Population Normal (%) [1, 4]: 85% and 83% | Population Pyknosed Nuclei (%) [1, 4]: 20% and 28% | Population Tubulin-Different-Phenotype (%) [1, 4]: 83% and 79% | Total Cell Count [1, 4]: 354 and 300 | Population Apoptotic (%) [1, 5]: 69% and 84% | Population Fragmented Nuclei (%) [1, 5]: 5% and 11% | Population Healthy Nuclei (%) [1, 5]: 67% and 68% | Population Hoechst High Intensity Objects (%) [1, 5]: 29% and 21% | Population Membrane Permeable-Phenotype (%) [1, 5]: 5% and 2% | Population Mitochondria Different-Phenotype (%) [1, 5]: 63% and 70% | Population Mitotic Cells (%) [1, 5]: 30% and 15% | Population Normal (%) [1, 5]: 70% and 78% | Population Pyknosed Nuclei (%) [1, 5]: 26% and 20% | Population Tubulin-Different-Phenotype (%) [1, 5]: 88% and 85% | Total Cell Count [1, 5]: 280 and 375 | Population Apoptotic (%) [1, 6]: 73% and 75% | Population Fragmented Nuclei (%) [1, 6]: 6% and 5% | Population Healthy Nuclei (%) [1, 6]: 75% and 74% | Population Hoechst High Intensity Objects (%) [1, 6]: 17% and 19% | Population Membrane Permeable-Phenotype (%) [1, 6]: 2% and 0% | Population Mitochondria Different-Phenotype (%) [1, 6]: 68% and 60% | Population Mitotic Cells (%) [1, 6]: 26% and 25% | Population Normal (%) [1, 6]: 82% and 80% | Population Pyknosed Nuclei (%) [1, 6]: 17% and 20% | Population Tubulin-Different-Phenotype (%) [1, 6]: 80% and 68% | Total Cell Count [1, 6]: 318 and 268 | Population Apoptotic (%) [1, 7]: 89% and 91% | Population Fragmented Nuclei (%) [1, 7]: 7% and 10% | Population Healthy Nuclei (%) [1, 7]: 75% and 71% | Population Hoechst High Intensity Objects (%) [1, 7]: 28% and 25% | Population Membrane Permeable-Phenotype (%) [1, 7]: 5% and 2% | Population Mitochondria Different-Phenotype (%) [1, 7]: 78% and 79% | Population Mitotic Cells (%) [1, 7]: 10% and 8% | Population Normal (%) [1, 7]: 71% and 74% | Population Pyknosed Nuclei (%) [1, 7]: 17% | Population Tubulin-Different-Phenotype (%) [1, 7]: 88% and 86% | Total Cell Count [1, 7]: 313 and 357 | Population Apoptotic (%) [1, 8]: 85% and 78% | Population Fragmented Nuclei (%) [1, 8]: 9% and 4% | Population Healthy Nuclei (%) [1, 8]: 75% and 77% | Population Hoechst High Intensity Objects (%) [1, 8]: 22% and 15% | Population Membrane Permeable-Phenotype (%) [1, 8]: 0% and 1% | Population Mitochondria Different-Phenotype (%) [1, 8]: 76% and 69% | Population Mitotic Cells (%) [1, 8]: 14% and 21% | Population Normal (%) [1, 8]: 77% and 84% | Population Pyknosed Nuclei (%) [1, 8]: 15% and 17% | Population Tubulin-Different-Phenotype (%) [1, 8]: 81% and 77% | Total Cell Count [1, 8]: 284 and 272 | Population Apoptotic (%) [1, 9]: 75% and 83% | Population Fragmented Nuclei (%) [1, 9]: 8% and 17% | Population Healthy Nuclei (%) [1, 9]: 54% | Population Hoechst High Intensity Objects (%) [1, 9]: 24% and 26% | Population Membrane Permeable-Phenotype (%) [1, 9]: 1% and 5% | Population Mitochondria Different-Phenotype (%) [1, 9]: 75% and 70% | Population Mitotic Cells (%) [1, 9]: 25% and 16% | Population Normal (%) [1, 9]: 75% and 73% | Population Pyknosed Nuclei (%) [1, 9]: 36% and 28% | Population Tubulin-Different-Phenotype (%) [1, 9]: 83% and 82% | Total Cell Count [1, 9]: 362 and 446 | Population Apoptotic (%) [2, 4]: 28% and 47% | Population Healthy Nuclei (%) [2, 4]: 61% and 77% | Population Hoechst High Intensity Objects (%) [2, 4]: 0% | Population Membrane Permeable-Phenotype (%) [2, 4]: 7% and 3% | Population Mitochondria Different-Phenotype (%) [2, 4]: 3% | Population Mitotic Cells (%) [2, 4]: 71% and 52% | Population Normal (%) [2, 4]: 100% | Population Pyknosed Nuclei (%) [2, 4]: 16% and 15% | Population Tubulin-Different-Phenotype (%) [2, 4]: 88% and 93% | Population Apoptotic (%) [2, 5]: 66% and 86% | Population Fragmented Nuclei (%) [2, 5]: 20% and 10% | Population Healthy Nuclei (%) [2, 5]: 44% and 40% | Population Hoechst High Intensity Objects (%) [2, 5]: 0% | Population Membrane Permeable-Phenotype (%) [2, 5]: 0% and 22% | Population Mitotic Cells (%) [2, 5]: 33% and 13% | Population Normal (%) [2, 5]: 100% and 99% | Population Pyknosed Nuclei (%) [2, 5]: 36% and 48% | Population Tubulin-Different-Phenotype (%) [2, 5]: 81% and 57% | Population Apoptotic (%) [2, 6]: 70% and 76% | Population Fragmented Nuclei (%) [2, 6]: 19% and 8% | Population Healthy Nuclei (%) [2, 6]: 52% and 67% | Population Hoechst High Intensity Objects (%) [2, 6]: 0% | Population Membrane Permeable-Phenotype (%) [2, 6]: 10% and 3% | Population Mitochondria Different-Phenotype (%) [2, 6]: 0% and 1% | Population Mitotic Cells (%) [2, 6]: 30% and 23% | Population Normal (%) [2, 6]: 100% | Population Pyknosed Nuclei (%) [2, 6]: 27% and 23% | Population Tubulin-Different-Phenotype (%) [2, 6]: 89% and 95% | Population Apoptotic (%) [2, 7]: 93% and 80% | Population Fragmented Nuclei (%) [2, 7]: 8% and 17% | Population Hoechst High Intensity Objects (%) [2, 7]: 5% and 0% | Population Membrane Permeable-Phenotype (%) [2, 7]: 58% and 22% | Population Normal (%) [2, 7]: 94% and 100% | Population Pyknosed Nuclei (%) [2, 7]: 80% and 43% | Population Tubulin-Different-Phenotype (%) [2, 7]: 76% and 100% | Population Apoptotic (%) [2, 8]: 90% and 83% | Population Fragmented Nuclei (%) [2, 8]: 12% and 7% | Population Healthy Nuclei (%) [2, 8]: 74% and 75% | Population Hoechst High Intensity Objects (%) [2, 8]: 0% | Population Membrane Permeable-Phenotype (%) [2, 8]: 3% and 5% | Population Mitochondria Different-Phenotype (%) [2, 8]: 1% and 3% | Population Mitotic Cells (%) [2, 8]: 10% and 16% | Population Normal (%) [2, 8]: 100% | Population Pyknosed Nuclei (%) [2, 8]: 13% and 16% | Population Tubulin-Different-Phenotype (%) [2, 8]: 98% and 97% | Population Apoptotic (%) [2, 9]: 92% and 69% | Population Healthy Nuclei (%) [2, 9]: 13% and 20% | Population Hoechst High Intensity Objects (%) [2, 9]: 1% and 0% | Population Membrane Permeable-Phenotype (%) [2, 9]: 91% and 40% | Population Mitochondria Different-Phenotype (%) [2, 9]: 83% and 60% | Population Normal (%) [2, 9]: 98% and 100% | Population Pyknosed Nuclei (%) [2, 9]: 79% and 52% | Population Tubulin-Different-Phenotype (%) [2, 9]: 100% | Population Apoptotic (%) [3, 4]: 40% and 56% | Population Fragmented Nuclei (%) [3, 4]: 10% and 12% | Population Healthy Nuclei (%) [3, 4]: 68% and 67% | Population Hoechst High Intensity Objects (%) [3, 4]: 0% | Population Membrane Permeable-Phenotype (%) [3, 4]: 3% and 5% | Population Mitochondria Different-Phenotype (%) [3, 4]: 0% and 2% | Population Mitotic Cells (%) [3, 4]: 59% and 43% | Population Normal (%) [3, 4]: 99% and 100% | Population Pyknosed Nuclei (%) [3, 4]: 21% and 20% | Population Tubulin-Different-Phenotype (%) [3, 4]: 11% and 13% | Total Cell Count [3, 4]: 174 and 157 | Population Apoptotic (%) [3, 5]: 63% and 53% | Population Fragmented Nuclei (%) [3, 5]: 10% and 20% | Population Healthy Nuclei (%) [3, 5]: 42% and 50% | Population Hoechst High Intensity Objects (%) [3, 5]: 0% | Population Membrane Permeable-Phenotype (%) [3, 5]: 0% and 9% | Population Mitochondria Different-Phenotype (%) [3, 5]: 21% and 24% | Population Mitotic Cells (%) [3, 5]: 36% and 46% | Population Normal (%) [3, 5]: 99% | Population Pyknosed Nuclei (%) [3, 5]: 46% and 29% | Population Tubulin-Different-Phenotype (%) [3, 5]: 78% and 70% | Total Cell Count [3, 5]: 131 and 175 | Population Apoptotic (%) [3, 6]: 76% and 71% | Population Fragmented Nuclei (%) [3, 6]: 17% and 12% | Population Healthy Nuclei (%) [3, 6]: 49% and 56% | Population Hoechst High Intensity Objects (%) [3, 6]: 0% | Population Membrane Permeable-Phenotype (%) [3, 6]: 10% and 8% | Population Mitochondria Different-Phenotype (%) [3, 6]: 2% and 1% | Population Mitotic Cells (%) [3, 6]: 23% and 28% | Population Normal (%) [3, 6]: 100% | Population Pyknosed Nuclei (%) [3, 6]: 33% and 31% | Population Tubulin-Different-Phenotype (%) [3, 6]: 18% and 19% | Total Cell Count [3, 6]: 151 and 166 | Population Apoptotic (%) [3, 7]: 78% and 64% | Population Fragmented Nuclei (%) [3, 7]: 8% and 14% | Population Healthy Nuclei (%) [3, 7]: 30% and 41% | Population Hoechst High Intensity Objects (%) [3, 7]: 1% | Population Membrane Permeable-Phenotype (%) [3, 7]: 2% and 8% | Population Mitochondria Different-Phenotype (%) [3, 7]: 43% and 36% | Population Mitotic Cells (%) [3, 7]: 21% and 35% | Population Normal (%) [3, 7]: 98% | Population Pyknosed Nuclei (%) [3, 7]: 61% and 43% | Population Tubulin-Different-Phenotype (%) [3, 7]: 72% and 71% | Total Cell Count [3, 7]: 125 and 173 | Population Apoptotic (%) [3, 8]: 79% and 85% | Population Fragmented Nuclei (%) [3, 8]: 11% and 14% | Population Healthy Nuclei (%) [3, 8]: 47% and 50% | Population Hoechst High Intensity Objects (%) [3, 8]: 0% | Population Membrane Permeable-Phenotype (%) [3, 8]: 19% and 17% | Population Mitochondria Different-Phenotype (%) [3, 8]: 1% and 5% | Population Mitotic Cells (%) [3, 8]: 20% and 14% | Population Normal (%) [3, 8]: 100% and 99% | Population Pyknosed Nuclei (%) [3, 8]: 41% and 35% | Population Tubulin-Different-Phenotype (%) [3, 8]: 27% and 20% | Total Cell Count [3, 8]: 161 and 139 | Population Apoptotic (%) [3, 9]: 92% and 87% | Population Fragmented Nuclei (%) [3, 9]: 11% and 14% | Population Healthy Nuclei (%) [3, 9]: 15% and 21% | Population Hoechst High Intensity Objects (%) [3, 9]: 0% | Population Mitochondria Different-Phenotype (%) [3, 9]: 22% and 28% | Population Mitotic Cells (%) [3, 9]: 7% and 12% | Population Normal (%) [3, 9]: 99% | Population Pyknosed Nuclei (%) [3, 9]: 73% and 63% | Population Tubulin-Different-Phenotype (%) [3, 9]: 83% and 74% | Total Cell Count [3, 9]: 117 and 161

— ChEMBL document CHEMBL5303300, “EUbOPEN Chemogenomics Library - Multiplex” (2023)
